Assay [1] relates to Rattus norvegicus. Kind of assay: Antagonist activity at ER receptor assessed as inhibition of 17-alpha-ethynylestradiol-induced increase in uterine weight of Sprague-Dawley rat at 10 mg/kg/day, po. It is filed as functional. Particulars: for inhibition in vivo at 10 mg/kg/day: Rattus norvegicus, Sprague-Dawley. The gist of the method: (§1)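 Oral dosing was given alongside 17α-ethynylestradiol (0.02 mg/kg) in rats, with vehicle and EE-alone groups. Fresh uterine weight was expressed as percent of the EE-alone group. Values are means ± SEM of at least six animals per group. Significance was tested against the corresponding EE-alone group (P<0.05, P<0.01).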

Assay [2] relates to Rattus norvegicus. Kind of assay: Agonist activity at ER receptor assessed as increase in uterine weight of Sprague-Dawley rat at 10 mg/kg/day, po. The assay is classed as functional. In outline:
(§2)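 Immature female rats were dosed orally once daily on days 28–30 of age, with a vehicle-only control group. At autopsy on day 31, 24 h after the last dose, a vaginal smear was taken and the uterus was excised, blotted and weighed fresh. Agonism was judged by uterine weight gain, vaginal opening and cornification versus vehicle. Values are means ± SEM, n≥6 per group.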

Assay [3] relates to Rattus norvegicus. Kind of assay: Agonist activity at ER receptor assessed as increase in uterine weight of Sprague-Dawley rat at 10 mg/kg/day, po relative to control. The assay is classed as functional. In outline: as §2
For assay [4], the system named is MCF7. Kind of assay: Antiproliferative activity against MCF7 cells […] after 48 hrs. It is filed as functional. Particulars: Homo sapiens; for IC50: MCF7, 48 h. In outline: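 MCF-7 cells were trypsinized (0.05% trypsin–EDTA), plated at 10⁴ cells/well in MEM at pH 7.4, and left to attach for 24 h at 37 °C under CO₂. Compounds in ethanol/DMSO were added and incubated 48 h. Cells were fixed with cold 10% TCA for 1 h at 4 °C, stained with 0.4% SRB in 1% acetic acid for 30 min, and the stain was extracted with Tris base at pH 10.5. OD was read at 560 nm.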

The test system of assay [5] is Rattus norvegicus. Kind of assay: Activity at ER receptor assessed as additive effect on 17-alpha-ethynylestradiol-induced increase in uterine weight of Sprague-Dawley rat at 10 mg/kg/day, po. The assay is classed as functional. In outline: as §1
Assay [6] addresses T1, Estrogen receptor (Rattus norvegicus) (UniProt P06211).
T1 sequence (whole entry): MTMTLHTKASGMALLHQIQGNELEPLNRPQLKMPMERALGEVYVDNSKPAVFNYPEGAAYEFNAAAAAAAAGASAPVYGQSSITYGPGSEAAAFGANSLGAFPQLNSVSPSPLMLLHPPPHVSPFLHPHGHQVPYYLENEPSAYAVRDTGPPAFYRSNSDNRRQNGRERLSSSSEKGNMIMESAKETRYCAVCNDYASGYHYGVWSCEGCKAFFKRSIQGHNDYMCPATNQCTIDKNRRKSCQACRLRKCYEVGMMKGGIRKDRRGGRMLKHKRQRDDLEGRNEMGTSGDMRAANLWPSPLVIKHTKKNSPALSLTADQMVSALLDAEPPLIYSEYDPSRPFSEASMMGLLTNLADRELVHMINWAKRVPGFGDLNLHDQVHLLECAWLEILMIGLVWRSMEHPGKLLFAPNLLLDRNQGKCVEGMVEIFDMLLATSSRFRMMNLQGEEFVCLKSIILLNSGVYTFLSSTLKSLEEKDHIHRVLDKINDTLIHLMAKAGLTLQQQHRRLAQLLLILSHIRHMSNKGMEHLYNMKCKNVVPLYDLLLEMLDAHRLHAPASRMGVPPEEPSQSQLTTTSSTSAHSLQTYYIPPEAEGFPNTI
Kind of assay: Displacement of [3H]estradiol from ER in rat uterus […] relative to estradiol. (In a radioligand displacement assay an active substance lowers the binding of a labelled ligand.)

The subject of assay [7] is MCF7. Kind of assay: Antiproliferative activity against MCF7 cells at 3 mg/kg/day after 48 hrs. Particulars: Homo sapiens, MCF7, 48 h.
The test system of assay [8] is Rattus norvegicus. Kind of assay: Antagonist activity at ER receptor assessed as inhibition of 17-alpha-ethynylestradiol-induced increase in uterine weight of Sprague-Dawley rat at 3 mg/kg/day, po. The assay is classed as functional. The gist of the method:
as §1

The test system of assay [9] is Rattus norvegicus. Kind of assay: Agonist activity at ER receptor assessed as increase in uterine weight of Sprague-Dawley rat at 3 mg/kg/day, po. It is filed as functional. In outline:
as §2

The subject of assay [10] is Rattus norvegicus. Kind of assay: Agonist activity at ER receptor assessed as increase in uterine weight of Sprague-Dawley rat at 3 mg/kg/day, po relative to control. The assay is classed as functional. The gist of the method:
as §2

Assay [11] concerns Rattus norvegicus. Kind of assay: Antagonist activity at ER receptor assessed as inhibition of increase in uterine weight of Sprague-Dawley rat at 3 mg/kg/day, po relative to 17-alpha-ethynylestradiol. It is filed as functional. More on the design: scale not given: the % may be the effect or the level left. The gist of the method: as §1
The test system of assay [12] is Rattus norvegicus. Kind of assay: Antagonist activity at ER receptor assessed as inhibition of increase in uterine weight of Sprague-Dawley rat at 10 mg/kg/day, po relative to 17-alpha-ethynylestradiol. The assay is classed as functional. More on the design: scale not given: the % may be the effect or the level left. The gist of the method:
as §1

In assay [13] the test system is Rattus norvegicus. Kind of assay: Antagonist activity at ER receptor assessed as increase in uterine weight in Sprague-Dawley rat at 0.02 mg/kg/day, po. It is filed as functional.
The subject of assay [14] is Rattus norvegicus. Kind of assay: Agonist activity at ER receptor assessed as increase in uterine weight in Sprague-Dawley rat at 0.02 mg/kg/day, po. The assay is classed as functional. In outline:
as §2

For assay [15], the system named is Rattus norvegicus. Kind of assay: Agonist activity at ER receptor assessed as increase in uterine weight of Sprague-Dawley rat at 0.02 mg/kg/day, po relative to control. The assay is classed as functional. The gist of the method: as §2

Activity calls are given as the source filed them. The calls are words filed in the database; no cut-off is given here.

Results on 10 compounds are retold here after ChEMBL document CHEMBL1139744, “Rapid synthesis of 4-benzylidene and 4-[bis-(4-methoxyphenyl)-methylene-2-substituted phenyl-benzopyrans as potential selective estrogen receptor modulators (SERMs) using McMurry coupling reaction” (Bioorg Med Chem Lett, 2006).

What is called IC50 is the concentration that inhibits the measured activity by half. Broadly, the inhibition in vivo is the drop in the measured response relative to a control, in per cent.

As to `COc1ccc(/C=C2\CC(c3ccc(O)cc3)Oc3cc(OC)ccc32)cc1` (centres undefined), the Activity was 88.33 mg with Rattus norvegicus [1], 17.33 mg in the assay with Rattus norvegicus [2], 24% in the assay on Rattus norvegicus [3] and 88.33 mg in the assay with Rattus norvegicus [5]. This compound also showed an IC50 in the assay with MCF7 [4] of 8.77 µM. Moreover, the RBA in assay [6] was determined as 0.013%.

On to `CC/C(=C(\c1ccccc1)c1ccc(OCCN(C)C)cc1)c1ccccc1` [TAMOXIFEN], for which the IC50 with MCF7 [7] worked out at 5.09 µM. Further, the Activity in the assay with Rattus norvegicus [8] came out at 52.3 mg; with Rattus norvegicus [9] it was 46.32 mg; with Rattus norvegicus [10], 155%; in the assay with Rattus norvegicus [11] it was 49%. Further, in the assay on Rattus norvegicus [8] (Rattus norvegicus, Sprague-Dawley), the inhibition in vivo at 3 mg/kg/day turned out to be 49%.

`COc1ccc2c(c1)OC(c1ccc(O)cc1)C/C2=C\c1ccc(OCc2ccccc2)cc1` (centres undefined): the Activity in the assay on Rattus norvegicus [1] is 46.33 mg; in the assay with Rattus norvegicus [2], 38.3 mg; in the assay on Rattus norvegicus [3], 153%; with Rattus norvegicus [12], 29%. For the same compound, in the assay on Rattus norvegicus [1], the inhibition in vivo at 10 mg/kg/day was found to be 29%. For the same compound, in the assay on MCF7 [4], the outcome was inactive. This compound also came in with an RBA in assay [6] of 0.02%.

As for `COc1ccc(C(=C2CC(c3ccc(O)cc3)Oc3cc(OC)ccc32)c2ccc(OC)cc2)cc1` (centres undefined), the Activity is given as 70.33 mg in the assay with Rattus norvegicus [1], 26 mg in the assay with Rattus norvegicus [2] and 86% in the assay on Rattus norvegicus [3]. Further, the inhibition in vivo at 10 mg/kg/day with Rattus norvegicus [1] is 17%. Further, the outcome in the assay on MCF7 [4] was inactive. For the same compound, the RBA in assay [6] is 0.097%.

In the case of `COc1ccc(C(=C2CC(c3ccc(OCCN4CCCCC4)cc3)Oc3cc(OC)ccc32)c2ccc(OC)cc2)cc1` (centres undefined), the Activity in the assay on Rattus norvegicus [1] was found to be 81.7 mg; with Rattus norvegicus [2] it was 52.5 mg; in the assay with Rattus norvegicus [3], 168%. In the assay with Rattus norvegicus [1], the inhibition in vivo at 10 mg/kg/day is 26%. Moreover, it took 6.68 µM to reach half-maximal inhibition in the assay with MCF7 [4] (IC50). Besides, the RBA in assay [6] was less than 0.001%.

For the compound `COc1ccc(C(=C2CC(c3ccc(OCCN(C)C)cc3)Oc3cc(OC)ccc32)c2ccc(OC)cc2)cc1` (centres undefined), the outcome in the assay on MCF7 [4] was inactive. The RBA in [6] is less than 0.001%.

Turning to `COc1ccc(/C=C2\CC(c3ccc(OCCN(C)C)cc3)Oc3cc(OC)ccc32)cc1` (centres undefined), the Activity stood at 85.4 mg with Rattus norvegicus [1], 46.3 mg in the assay on Rattus norvegicus [2] and 189% in the assay with Rattus norvegicus [3]. The inhibition in vivo at 10 mg/kg/day in the assay with Rattus norvegicus [1] was determined as 21%. In the assay with MCF7 [4], this compound showed an IC50 of 2 µM. Also, the RBA in assay [6] was 0.006%.

Regarding `COc1ccc(/C=C2\CC(c3ccc(OCCN4CCCC4)cc3)Oc3cc(OC)ccc32)cc1` (centres undefined), the Activity in the assay on Rattus norvegicus [1] came to 92.3 mg; with Rattus norvegicus [2], 39.57 mg; in the assay with Rattus norvegicus [3], 147%. In addition, the inhibition in vivo at 10 mg/kg/day in the assay on Rattus norvegicus [1] was found to be 15%. The compound also returned an IC50 in the assay with MCF7 [4] of 7.39 µM. The compound also displayed an RBA in assay [6] of 0.095%.

As to `COc1ccc(/C=C2\CC(c3ccc(OCCN4CCCCC4)cc3)Oc3cc(OC)ccc32)cc1` (centres undefined), the Activity with Rattus norvegicus [1] was 104.4 mg; in the assay on Rattus norvegicus [2], 24.63 mg; in the assay on Rattus norvegicus [3] it was 54%. Moreover, in the assay with Rattus norvegicus [1], the inhibition in vivo at 10 mg/kg/day is 4%. Further, the midpoint of inhibition with MCF7 [4], the IC50, lay at 4.39 µM. For the same compound, the RBA in assay [6] is 0.095%.

Consider `C#C[C@]1(O)CC[C@H]2[C@@H]3CCc4cc(O)ccc4[C@H]3CC[C@@]21C` [ETHINYL ESTRADIOL], for which the Activity was determined as 66.35 mg with Rattus norvegicus [13], 66.35 mg in the assay on Rattus norvegicus [14] and 464% in the assay with Rattus norvegicus [15].
